Results reported in PMC2787731 (Biochimica et biophysica acta, 2009).
“And” between values parts separate entries of the source, which are not always exact repeats. Identical values can stand only once. “Also recorded” adds a separate entry of the source. Like-named read-outs stand apart in the source and are kept apart here. One block for each compound: values may come before it.

Columns and labels:
[1] = cited from earlier work
recombinant CES1 [2] = target: T1, recombinant CES1 (Homo sapiens, UniProt P23141); assay: Inhibition of carboxylesterase activity of recombinant human CES1; format: biochemical; settings: for Mode of inhibition of recombinant CES1 / Inhibition of carboxylesterase activity of CES1 / Effect on carboxylesterase activity of recombinant CES1 (in words): pNPV; for Mode of inhibition of recombinant CES1: curve fit of fractional inhibition, Dixon plots; for Inhibition of carboxylesterase activity of CES1: concentration not given
T1 sequence (P23141 18-567): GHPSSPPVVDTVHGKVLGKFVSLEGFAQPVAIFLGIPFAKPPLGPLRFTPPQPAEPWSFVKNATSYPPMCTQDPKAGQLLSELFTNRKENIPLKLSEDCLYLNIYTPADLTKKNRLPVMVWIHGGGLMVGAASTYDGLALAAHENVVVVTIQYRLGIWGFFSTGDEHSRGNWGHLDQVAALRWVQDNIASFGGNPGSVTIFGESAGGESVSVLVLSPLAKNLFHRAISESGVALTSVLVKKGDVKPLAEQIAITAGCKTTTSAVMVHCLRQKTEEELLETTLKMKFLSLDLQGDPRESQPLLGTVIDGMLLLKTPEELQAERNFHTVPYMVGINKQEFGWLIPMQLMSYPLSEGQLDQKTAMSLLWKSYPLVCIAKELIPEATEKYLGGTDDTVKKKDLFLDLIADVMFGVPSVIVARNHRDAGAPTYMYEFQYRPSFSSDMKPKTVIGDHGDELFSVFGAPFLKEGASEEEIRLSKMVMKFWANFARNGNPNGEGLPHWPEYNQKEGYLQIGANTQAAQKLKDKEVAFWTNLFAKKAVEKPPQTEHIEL

[3] = system: THP1 macrophage foam cells; format: cell-based, human; settings: 10 μM; for Change in intracellular cholesteryl esters vs vehicle control: BSA only acceptor
recombinant CES1 [4] = target: T1, recombinant CES1; assay: Activity-based probe; format: biochemical
How it was run: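 Recombinant human CES1 was expressed in baculovirus-infected Spodoptera frugiperda cells and purified. The enzyme was preincubated with test compound for 30 min and then treated with the activity-based probe fluorophosphonate-biotin. IC50 was estimated from probe labelling.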

recombinant CES2 = target: T2, recombinant CES2 (Homo sapiens, UniProt O00748); assay: Inhibition of recombinant CES2 activity; format: biochemical
T2 sequence (O00748 27-559): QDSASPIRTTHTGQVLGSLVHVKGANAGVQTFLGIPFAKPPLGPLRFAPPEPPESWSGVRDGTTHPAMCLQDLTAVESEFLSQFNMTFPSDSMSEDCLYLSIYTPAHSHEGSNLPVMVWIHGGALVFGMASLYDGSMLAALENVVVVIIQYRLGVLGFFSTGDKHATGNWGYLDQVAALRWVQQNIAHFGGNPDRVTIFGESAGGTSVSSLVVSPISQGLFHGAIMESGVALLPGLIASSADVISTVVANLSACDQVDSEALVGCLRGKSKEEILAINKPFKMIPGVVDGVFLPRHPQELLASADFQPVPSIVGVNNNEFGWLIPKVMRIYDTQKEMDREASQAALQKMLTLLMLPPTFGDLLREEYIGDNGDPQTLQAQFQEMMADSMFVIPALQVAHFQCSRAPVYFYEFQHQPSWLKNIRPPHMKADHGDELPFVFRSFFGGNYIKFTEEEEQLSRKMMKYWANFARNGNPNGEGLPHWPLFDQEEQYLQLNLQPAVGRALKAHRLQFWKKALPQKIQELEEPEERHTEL

[5] = target: T3, carboxylesterase activity of THP1 cell lysates (Homo sapiens, UniProt P23141); assay: Inhibition of carboxylesterase activity of THP1 cell lysates; format: biochemical
T3 sequence (P23141 18-567): T1 sequence (P23141 18-567)

recombinant CES1 [6] = target: T1, recombinant CES1; format: biochemical; settings: read-out: Inhibition of CES1 hydrolytic activity toward trans-permethrin, 20 μM AA; trans-permethrin 50 μM; 2% (w/v) fatty acid-free bovine serum albumin added
[7] = target: T4, rat CES1 ortholog (Hydrolase A) (Rattus norvegicus, UniProt P16303); assay: Inhibition of rat CES1 ortholog; format: biochemical
T4 sequence (P16303 19-565): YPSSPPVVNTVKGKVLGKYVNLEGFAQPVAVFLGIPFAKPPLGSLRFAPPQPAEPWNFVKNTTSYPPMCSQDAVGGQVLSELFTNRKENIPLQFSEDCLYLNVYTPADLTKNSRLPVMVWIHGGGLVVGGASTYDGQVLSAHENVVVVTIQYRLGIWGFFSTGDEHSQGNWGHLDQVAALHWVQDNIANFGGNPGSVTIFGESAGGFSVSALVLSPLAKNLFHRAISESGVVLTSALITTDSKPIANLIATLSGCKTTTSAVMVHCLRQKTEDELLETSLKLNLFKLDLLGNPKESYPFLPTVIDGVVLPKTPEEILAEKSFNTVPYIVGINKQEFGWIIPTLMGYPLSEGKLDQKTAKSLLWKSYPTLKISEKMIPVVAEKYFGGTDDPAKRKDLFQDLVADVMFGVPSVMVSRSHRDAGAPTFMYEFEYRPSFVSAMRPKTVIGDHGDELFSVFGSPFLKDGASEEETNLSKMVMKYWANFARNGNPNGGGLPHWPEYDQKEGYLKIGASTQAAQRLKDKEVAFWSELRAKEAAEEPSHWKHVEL

[8] = system: intracellular carboxylesterase activity of THP1 cells; assay: Intracellular carboxylesterase activity in intact THP1 monocytes; format: cell-based, human; settings: 10 μM, 80 min, pNPV
[9] = CES1 IC50, recombinant CES1, pNPV 500 μM, 15 min preincubation at 37°C
[10] = Cell lysate IC50, THP1 cell lysate, pNPV 500 μM, 15 min preincubation at 37°C
[11] = read-out: CES1 IC50, recombinant CES1, pNPV 500 μM, 15 min preincubation at 37°C

Structure (SMILES): C[C@@H](CO)CCC[C@@H](C)[C@H]1CC[C@H]2[C@@H]3CC=C4C[C@@H](O)CC[C@]4(C)[C@H]3CC[C@]12C [27-HC, 27-hydroxycholesterol]
Predicted solubility limit in aqueous solution [1]: 0.52 µM
IC50 (recombinant CES1 [2]): 0.05 ± 0.02 µM
Ki (recombinant CES1 [2]; Kiapp, recombinant CES1, ester substrate 4-MUBA, data not shown): 0.0104 ± 0.0013 µM
Ki (recombinant CES1 [2]; Kiapp, recombinant CES1, substrate pNPV, 15 min preincubation with enzyme): 0.01 µM and 0.0101 µM
Mode of inhibition of recombinant CES1 (recombinant CES1 [2]): partial non-competitive inhibitor
inhibition at 0.5 µM (recombinant CES1 [2]; read-out: Maximum inhibition of CES1 activity): ~67%
Change in intracellular cholesteryl esters vs vehicle control ([3]; 12 and 24 h): no significant changes
Change in free cholesterol levels vs vehicle control ([3]; 12 h): significantly reduced
IC50 (recombinant CES1 [4]): 0.04 ± 0.02 µM
IC50 (recombinant CES2): > 5 µM
Inhibition of carboxylesterase activity of THP1 cell lysate ([5]; 50 μM oxysterol, pNPV): ~ 78%
IC50 ([5]; IC50, carboxylesterase activity of THP1 whole-cell lysates, THP1 whole-cell lysates, pNPV): 0.033 µM

Structure (SMILES): CCCCC[C@H](O)/C=C/[C@H]1[C@H](O)CC(=O)[C@@H]1C/C=C\CCCC(=O)O [Prostaglandin E2]
IC50 (recombinant CES1 [2]; [9]): > 100 µM

Structure (SMILES): CC(C)[C@@H](O)CC[C@@H](C)[C@H]1CC[C@H]2[C@@H]3CC=C4C[C@@H](O)CC[C@]4(C)[C@H]3CC[C@]12C [24(S)-HC, 24(S)-hydroxycholesterol]
Inhibitory effect on carboxylesterase activity of THP1 cell lysates (in words) ([5]; pNPV): minimal inhibitory effect
Inhibitory effect on carboxylesterase activity of THP1 cell lysates (in words) ([5]; pNPV, listed as 24(S)-hydroxycholesterol): little inhibitory activity

Structure (SMILES): C[C@H](CCC(=O)O)[C@H]1CC[C@H]2[C@@H]3[C@H](O)C[C@@H]4C[C@H](O)CC[C@]4(C)[C@H]3C[C@H](O)[C@]12C [cholate]
IC50 (recombinant CES1 [2]; read-out: IC50, CES1 enzyme activity, data not shown): ~7000 µM

Structure (SMILES): C[C@H](CCCC(C)(C)O)[C@H]1CC[C@H]2[C@@H]3CC=C4C[C@@H](O)CC[C@]4(C)[C@H]3CC[C@]12C [25-HC, 25-hydroxycholesterol]
Inhibition of carboxylesterase activity of CES1 (recombinant CES1 [2]): < 15%
Inhibitory effect on carboxylesterase activity of THP1 cell lysates (in words) ([5]; pNPV): minimal inhibitory effect
Inhibitory effect on carboxylesterase activity of THP1 cell lysates (in words) ([5]; pNPV, listed as 25-hydroxycholesterol): little inhibitory activity

Structure (SMILES): C[C@H](CC[C@@H]1OC1(C)C)[C@H]1CC[C@H]2[C@@H]3CC=C4C[C@@H](O)CC[C@]4(C)[C@H]3CC[C@]12C [epoxycholesterol, 24(S),25-epoxycholesterol]
Change in free cholesterol levels vs vehicle control ([3]; 12 and 24 h): reduced
Change in intracellular cholesteryl esters vs vehicle control ([3]; 12 and 24 h): no significant changes
Inhibition of carboxylesterase activity of THP1 cell lysate ([5]; 50 μM oxysterol, pNPV): ~ 70%
IC50 [5, 10]: 8.1 µM

Structure (SMILES): CCCCC/C=C\C/C=C\C/C=C\C/C=C\CCCC(=O)O [AA, 5Z,8Z,11Z,14Z-Eicosatetraenoic acid]
inhibition at 20 µM (recombinant CES1 [6]): 14%
Ki (recombinant CES1 [2]): 1.7 µM
IC50 (recombinant CES1 [2]; [9]): 2 ± 1 µM
Mode of inhibition of recombinant CES1 (recombinant CES1 [2]): noncompetitive inhibition model
IC50 [7]: 50 µM
IC50 toward rat CES1 relative to the human enzyme ([7]; rat vs human CES1): 25 fold
IC50 (recombinant CES2): > 100 µM
Inhibition of carboxylesterase activity of THP1 cell lysate ([5]; 100 μM fatty acid, pNPV): ~ 90%
IC50 [5, 10]: 4 ± 1 µM

Structure (SMILES): CC(C)CC[C@@H](O)[C@@H](C)[C@H]1CC[C@H]2[C@@H]3CC=C4C[C@@H](O)CC[C@]4(C)[C@H]3CC[C@]12C [22(R)-HC, 22(R)-hydroxycholesterol]
Effect on carboxylesterase activity of recombinant CES1 (in words) (recombinant CES1 [2]): minimal activity
Change in free cholesterol levels vs vehicle control ([3]; 12 h): No change
Change in intracellular cholesteryl esters vs vehicle control ([3]; 12 h): significant reduction
Inhibition of carboxylesterase activity of THP1 cell lysate ([5]; 50 μM oxysterol, pNPV): ~ 30%
Inhibitory effect on carboxylesterase activity of THP1 cell lysates (in words) ([5]; pNPV): little inhibitory activity

Structure (SMILES): CCCCC/C=C/C=C1/C(=O)C=C[C@@H]1C/C=C\CCCC(=O)O [15-deoxy-Δ^12,14-Prostaglandin J2]
IC50 (recombinant CES1 [2]; [11]): 13 ± 3 µM

Structure (SMILES): CCCCC[C@H](O)/C=C/[C@@H]1[C@@H](C/C=C\CCCC(=O)O)[C@@H](O)C[C@H]1O [Prostaglandin F2α]
IC50 (recombinant CES1 [2]; [9]): > 100 µM

Structure (SMILES): CC(C)CCC[C@@H](C)[C@H]1CC[C@H]2[C@@H]3CC=C4C[C@@H](O)CC[C@]4(C)[C@H]3CC[C@]12C [cholesterol]
Effect on carboxylesterase activity of recombinant CES1 (in words) (recombinant CES1 [2]): almost no effect
Inhibitory effect on carboxylesterase activity of THP1 cell lysates (in words) ([5]; pNPV): little inhibitory activity; also recorded: no inhibitory effect

Structure (SMILES): CC(C)CCC[C@@H](C)[C@H]1CC[C@H]2[C@@H]3C(=O)C=C4C[C@@H](O)CC[C@]4(C)[C@H]3CC[C@]12C [7-ketocholesterol]
Inhibition of carboxylesterase activity of CES1 (recombinant CES1 [2]): < 15%
Inhibitory effect on carboxylesterase activity of THP1 cell lysates (in words) ([5]; pNPV): little inhibitory activity; also recorded: minimal inhibitory effect

Structure (SMILES): CCOP(=O)(OCC)Oc1ccc([N+](=O)[O-])cc1 [paraoxon]
Inhibition of intracellular carboxylesterase activity [8]: 87%

The remaining lines, values ahead:

IC50 (recombinant CES1 [2]; [9]): 7 ± 3 µM
IC50 [5, 10]: 11 ± 4 µM
Structure (SMILES): CCCCCCCC/C=C\CCCCCCCC(=O)O [oleic acid, 9Z-Octadecenoic acid]

IC50 (recombinant CES1 [2]; [9]): 9 ± 6 µM
IC50 [5, 10]: 20 ± 3 µM
Structure (SMILES): CCCCC/C=C\C/C=C\CCCCCCCC(=O)O [linoleic acid, 9Z,12Z-Octadecadienoic acid]

IC50 (recombinant CES1 [2]; [9]): 19 ± 10 µM
IC50 [5, 10]: 23 ± 3 µM
Structure (SMILES): CCCCC/C=C\C/C=C\C/C=C\CCCCC(=O)O [γ-linolenic acid, 6Z,9Z,12Z-Octadecatrienoic acid]

IC50 (recombinant CES1 [2]; [9]): 9 ± 3 µM
IC50 [5, 10]: 28 ± 4 µM
Structure (SMILES): CCCCCCCCCCCCCC(=O)O [myristic acid, Tetradecanoic acid]

IC50 (recombinant CES1 [2]; [9]): 12 ± 2 µM
IC50 [5, 10]: 23 ± 6 µM
Structure (SMILES): CCCC/C=C\CCCCCCCC(=O)O [myristoleic acid, 9Z-Tetradecenoic acid]

IC50 (recombinant CES1 [2]; [11]): 27 ± 1 µM
Structure (SMILES): CCCCC/C=C\CC1OC1C/C=C\C/C=C\CCCC(=O)O (stereo not drawn) [11,12-EET, 11,12-Epoxy-5Z,8Z,14Z-eicosatrienoic acid]

IC50 (recombinant CES1 [2]; [9]): > 100 µM
IC50 [5, 10]: > 100 µM
Structure (SMILES): CCCCCCCCCCCCCCCCCC(=O)O [stearic acid, Octadecanoic acid]

IC50 (recombinant CES1 [2]; [11]): 38 ± 1 µM
Structure (SMILES): CCCCCC1OC1C/C=C\C/C=C\C/C=C\CCCC(=O)O (stereo not drawn) [14,15-EET]

IC50 (recombinant CES1 [2]; [9]): 25 ± 13 µM
IC50 [5, 10]: > 100 µM
Structure (SMILES): CCCCCCCCCCCCCCCC(=O)O [palmitic acid, Hexadecanoic acid]
